# Many of the other results were omitted from the sample, so hits are more common in it than they were.
# Lmaj promast: Leishmania major promastigote growth inhibition, primary screen | Leishmania major promastigotes, resazurin fluorescence viability | inhibition, % at 10 µM | 200,000 compounds, 9% hits | AID 1063, 2008; in the data active means inhibition above about 50%;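 further: promastigotes grown with compound for 44 hours at 28 °C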
# T cruzi inh: inhibitors of intracellular T. cruzi growth, primary screen, luminescence, NIH3T3 host cells | inhibition, % (no concentration beside the values) | T. cruzi beta-gal in NIH3T3, 90 h | 300,000 compounds, 1.4% hits;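 active means mean inhibition across valid replicates above about 55%, limit read from the data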;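 further: signal also drops with host cell toxicity which is not excluded here; higher percent means less beta-gal luminescence so fewer parasites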
#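 System: mouse NIH/3T3 fibroblasts infected with β-gal-expressing T. cruzi Tulahuen C4 / Input: NIH/3T3 cells, 5,000 per well / Buffer or medium: Low-serum DMEM with 2% FBS / Probe or stimulus: 5000 reporter trypomastigotes per well / Schedule: ≥90 h infection period, 3 h prior cell attachment / Measured by: GalScreen luminescence, 60 min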
# Dynein cargo inh: inhibitors of GR-EGFP nuclear translocation, primary screen, dynein cargo transport inhibitor project, imaging, high-content, 3617.4 mouse cells | AID 1381, 2008 | z-score, hits read low | 220,000 compounds, 0.47% hits | test concentration mostly 20 µM; stimulated with dexamethasone, 1 µM; stronger effect = lower value;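 active means plate z-score of nuclear minus cytoplasmic receptor signal below a set negative limit, without overly bright fluorescence or cell loss, cut at about -3.5 in these data, passing the limit was not always enough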;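 further: z-score of nuclear minus cytoplasmic ring GR-EGFP intensity difference per well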
#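 Buffer or medium: tet-free medium with charcoal-stripped serum / Also added: dexamethasone agonist, 1.0 µM final, for 30 min / Timing: induction 48 h, compound 1 h, agonist 30 min / Measured by: high-content fluorescence imaging after fixation / Read-out: nuclear-to-cytoplasmic GR-EGFP distribution per well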
# UPR XBP1 act: activators of adaptive XBP1 UPR arm, primary screen, cell-based, CHO-XBP1 luciferase reporter, luminescence, uHTS | IRE1-XBP1 UPR activation; percent of tunicamycin response, DMSO as zero | activation, % at 20 µM | AID 463104, 2010 | 330,000 compounds, 0.33% hits;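 active means versus positive control, 20 µM dose yields 30% or more activation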
#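 Material: CHO-XBP1 cells stably carrying IRE1-XBP1-driven luciferase reporter / Amount: 1000 cells per well / Compound: 20 µM, 1% DMSO / Times: 6 h treatment, 37 °C / Detection: luciferase luminescence / Measure: % activation of reporter signal versus tunicamycin and DMSO controls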
# UPR CHOP act: activators of apoptotic CHOP UPR arm, primary screen, cell-based, CHO-CHOP luciferase reporter, luminescence, uHTS; AID 449763, 2010; 330,000 compounds, 0.34% hits; UPR activation; percent of tunicamycin response over DMSO baseline; activation, % at 10 µM;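 active means at 10 µM dose, activation of 40% or more, normalized to positive control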
#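 assay system = CHO CHOP reporter cells | amount = 500 CHO-CHOP cells per well | buffer or medium = F12 with 10% FBS | incubation = 16-18 h cell attachment, then 6 h compound exposure, 37 °C | detection = luminescence read with Steady-Glo | read-out = percent activation relative to tunicamycin control | controls = tunicamycin high control, DMSO low control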
# CHOP inh: inhibitors of CHOP promoter induction, primary screen, cell-based, unfolded protein response, luciferase reporter | CHO-K1 CHOP-promoter luciferase, tunicamycin-induced, 15-18 h | inhibition, % at 10 µM | 220,000 compounds, 3.8% hits | AID 2732, 2010;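 active means compounds that reduced the stress-induced luciferase reporter signal by more than about 70% of percent inhibition, limit read from the data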
# Hits are given with their value; – = inactive; · = no result shown.
SMILES,Lmaj promast,T cruzi inh,Dynein cargo inh,UPR XBP1 act,UPR CHOP act,CHOP inh
O=C(Nc1ccc(Cl)cc1C(=O)c1ccccc1)c1ccccc1,69,–,–,–,–,–
Cc1cccc(N2C(=O)NC(=O)/C(=C/c3ccc([N+](=O)[O-])o3)C2=O)c1,–,·,–,·,·,–
CCOc1cc(CNCCc2c[nH]c3ccccc23)cc(Cl)c1OC,–,–,–,–,–,89
COC(=O)C(O)(c1ccc(N(C)C(=O)c2cccs2)cc1)C(F)(F)F (centres undefined),97,–,–,–,–,–
CN1CCN(c2ccc([N+](=O)[O-])c(N/N=C3\CN4CCC3CC4)c2)CC1,92,–,–,–,–,–
C=C(C=O)C[C@@H]1C[C@H](O)C2OC3C[C@]4(C)OC5/C=C\CC6OC7C(CC=CCC6OC5CCCC4OC3CC2O1)OC1CC2OC3CC(=O)OC3C[C@@H](C)C[C@@]2(C)OC1C[C@@H]7C (some centres undefined),·,–,–,–,–,107
CCOC(=O)C1(CCOc2ccccc2)CCN(C2Cc3ccccc3C2)CC1,88,–,–,–,–,–
C=CCn1c(O)c(C(C)=NC(C)c2ccccc2)c(=O)[nH]c1=O (centres undefined),·,–,–,–,–,–
Oc1cccc(/C=N/NP(=S)(c2ccccc2)c2ccccc2)c1,83,–,–,–,–,–
COCCOC(=O)c1c(N)n(Cc2ccc(OC)cc2)c2nc3ccccc3nc12,89,–,–,–,–,–
O=C(O)c1[nH]c(=O)[nH]c(=O)c1F,·,–,–,–,–,–
CC[C@@H](CO)C1CC2NC3CC4(c5ccccc5N(C)[C@@H]24)C(O)C31 (some centres undefined),·,–,·,–,–,·
CCOc1ccccc1-n1c(O)c(C=NCCCn2ccnc2)c(=O)[nH]c1=O,·,–,–,–,–,–
O=C(COc1ccccc1)N1CCN(CCN2C(=O)c3cccc4cccc(c34)C2=O)CC1,58,–,–,–,–,–
CCOc1cc2c(cc1OCC)-n1cccc1C(c1c(O)cccc1OC)NC2 (centres undefined),·,–,·,–,–,·
CC(C)=CCc1c(O)cc2c(c1O)C(=O)CC(c1ccc(O)cc1)O2 (centres undefined),·,–,–,–,–,77
Cn1cc(C(=O)Cc2ccccc2)c2ccccc21,–,–,–,–,–,–
O=C(COc1ccccc1F)N1CCN(CCN2C(=O)c3cccc4cccc(c34)C2=O)CC1,–,–,–,–,–,–
COc1ccc(OC)c(-n2c(O)c(C=Nc3c(C)n(C)n(-c4ccccc4)c3=O)c(=O)[nH]c2=S)c1,·,–,–,–,–,–
C=CCN1C[C@@H](C)N([C@H](c2ccc(C(=O)N(CC)CC)cc2)c2cccc(OC)c2)C[C@@H]1C,·,·,·,·,·,–
O=C(COC(=O)c1cccc(O)c1)Nc1ccc(Cl)cc1C(=O)c1ccccc1,–,–,–,–,–,80
CCOC(=O)c1c(N)n(CCCOC(=O)c2ccco2)c2nc3ccccc3nc12,82,–,–,–,–,·
CC1N=C(c2ccccc2)c2cc(Br)ccc2NC1=O (centres undefined),·,–,·,–,–,·
COC(=O)c1c(N)n(Cc2ccc(OC)cc2)c2nc3ccccc3nc12,52,·,–,–,–,–
O=Cc1cn(Cc2cccc(F)c2)c2ccccc12,59,–,–,–,–,–
Cn1cc(/C=C2\C(=O)NC(=O)N(c3ccccc3)C2=O)c2ccccc21,·,–,·,–,–,·
C=C(C=O)CC1CC(O)[C@]2(C)OC3C[C@@H]4OC5C[C@]6(C)O[C@]7(C)CCC8OC9C[C@]%10(C)OC(/C(C)=C\CO)C(O)CC%10OC9CC(C)C8OC7CC6O[C@]5(C)C/C=C\C4OC3CC2O1 (some centres undefined),·,·,·,–,–,·
O=C(CNC(=O)c1cccc(Cl)c1)Nc1ccc(Br)cc1C(=O)c1ccccc1,59,–,–,–,–,–
